Measurements of several laboratories.
Protocols differ between the studies behind these lines.

SMILES | assay | test system | setting | measurement | value
CCn1c2ccccc2c2cc(-n3nncc3-c3ccccc3)ccc21 | – | female BALB/c mouse, plasma | intraperitoneal, 10 mg/kg, single dose | Vd/F | ~0.4 L
CC(C)(C)c1ccc(O)c(CN(Cc2cc(C(C)(C)C)ccc2O)C2CCC(NC(N)=O)CC2)c1 (stereo not shown) | – | male C57BL/6 mouse, plasma | intraperitoneal, 10 mg/kg, single dose | Vd | 3.7 L
CC[C@H](C)[C@H](NC(=O)[C@H](CCC(=O)O)NC(=O)[C@H](CO)NC(=O)[C@@H](NC(=O)[C@@H](N)CO)C(C)C)C(=O)N[C@@H](CCC(N)=O)C(=O)N[C@@H](CC(C)C)C(=O)N[C@@H](CCSC)C(=O)N[C@@H](Cc1cnc[nH]1)C(=O)N[C@@H](CC(N)=O)C(=O)N[C@@H](CC(C)C)C(=O)NCC(=O)N[C@@H](CCCCN)C(=O)N[C@@H](Cc1cnc[nH]1)C(=O)N[C@@H](CC(C)C)C(=O)N[C@@H](CC(N)=O)C(=O)N[C@@H](CO)C(=O)N[C@@H](CCSC)C(=O)N[C@@H](CCC(=O)O)C(=O)N[C@@H](CCCN=C(N)N)C(=O)N[C@H](C(=O)N[C@@H](CCC(=O)O)C(=O)N[C@@H](Cc1c[nH]c2ccccc12)C(=O)N[C@@H](CC(C)C)C(=O)N[C@@H](CCCN=C(N)N)C(=O)N[C@@H](CCCCN)C(=O)N[C@@H](CCCCN)C(=O)N[C@@H](CC(C)C)C(=O)N[C@@H](CCC(N)=O)C(=O)N[C@@H](CC(=O)O)C(=O)N[C@H](C(=O)N[C@@H](Cc1cnc[nH]1)C(=O)N[C@@H](CC(N)=O)C(=O)N[C@@H](Cc1ccccc1)C(=O)O)C(C)C)C(C)C | chemical stability, HPLC | aqueous buffer | 0.5 mg/mL, 10 min, pH 6.5 | compound remaining | 100%
CC(=O)N[C@@H](Cc1ccccc1)C(=O)N[C@@H](Cc1ccccc1)C(=O)N[C@@H](C)C(=O)N[C@@H](CC(C)C)C(=O)NCC(=O)N[C@@H](CC(C)C)C(=O)N[C@@H](C)C(=O)NCC(=O)N[C@@H](CC(=O)O)C(=O)N[C@@H](CC(=O)O)C(=O)O | chemical stability | human, plasma | 1 mM, pH 7.4 | half-life | 8.64 h
COCCOc1cnc2ccn([C@H](C)c3nnc4c(F)cc(-c5cnn(C)c5)cn34)c(=O)c2c1 | – | human, plasma | oral, 25 mg, multiple doses, once daily, patients | half-life | 6.3 h
C[C@]1(c2nc3c(C(N)=O)cccc3[nH]2)CCCN1 | – | male rhesus monkey, plasma | oral, 5 mg/kg, single dose | AUC(0-inf) | 3.7 µM·h
COc1ccc([C@@H]2CN(C(=O)[C@@H](O)CO)C[C@@]2(C)[C@@H](C)O)cc1OC1CN(c2ccc(C)cn2)C1 | – | human, plasma | oral, 0.5 mg, single dose, healthy volunteers | half-life | 11.9 h
CC(C)(O)c1ccccc1-c1ccc2[nH]c(/C=C/c3ccc(C(F)(F)F)cc3)nc2c1 | – | male human, plasma | oral, 5 mg, single dose, fasted, healthy volunteers | half-life | 29.9 h
CC(=O)OCOC(=O)C1CC(C)(C)N([O])C1(C)C (stereo not shown) | chemical stability | bovine, serum | – | half-life | 0.567 h
CC(C)n1cc(C#N)c2cc(-n3cc(C(=O)O)cn3)ccc21 | – | human, plasma | oral, 200 mg, single dose, fed, healthy volunteers | half-life | 15 h
